ChEMBL document CHEMBL5674889, “Enhanced JunD/RSK3 signalling due to loss of BRD4/FOXD3/miR-548d-3p axis determines BET inhibition resistance” (2020)
Calls of active or inactive are those of the source.

Tests used:
BT-549 [1] = assay: Antiproliferative activity in human BT-549 cells assessed as cell growth in the presence of miR-548d-3p inhibitor at 1 uM by CCK-8 assay; format: functional, cell-based
Method in brief: (§1)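 BLBC cells transfected with miR-548d-3p mimic or inhibitor, with or without JQ1; growth read by CCK-8 assay relative to DMSO-treated control, seeded at 3000/well. Triplicates, mean ± SD, one-way ANOVA.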

MDA-MB-231 [2] = assay: Antiproliferative activity in human JUND-knockdown MDA-MB-231 cells assessed as cell viability at 1 uM by CellTiter-Glo luminescent cell viability assay; format: functional, cell-based
Method in brief: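 Stable JUND-knockdown (shRNA, puromycin 1.0 μg/ml selection) or JUND-overexpressing clones and vector controls, seeded 3000 cells/well and adhered overnight, then given DMSO or JQ1 (1 μM) for 48 h. Read-out CellTiter-Glo luminescence normalized to DMSO control; triplicates, mean ± SD, one-way ANOVA.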

BT-549 [3] = assay: Antiproliferative activity in human FOXD3-knockdown BT-549 cells assessed as cell growth at 1 uM by CCK-8 assay; format: functional, cell-based
BT-549 [4] = assay: Cytotoxicity in human RSK3-overexpressing BT-549 cells assessed as cell viability at 1 uM for 48 hrs by CellTiter-Glo luminescent cell viability assay; format: functional, cell-based
Method in brief: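 CellTiter-Glo viability: stable overexpressing or shRNA clones (puromycin 1.0 μg/ml selection) seeded 3000 cells/well, adhered overnight, then exposed to 1 μM for 48 h. Luminescence is background-subtracted and normalised to DMSO-treated control. Triplicates, mean ± SD, one-way ANOVA. MDA-MB-231 cells are kept in DMEM and BT549 in RPMI-1640, each with 10% FBS.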

MDA-MB-231 [5] = assay: Antiproliferative activity in human MDA-MB-231 cells assessed as cell growth in the presence of miR-548d-3p at 1 uM by CCK-8 assay; format: functional, cell-based; method in brief: as §1
BT-549 [6] = assay: Antiproliferative activity in human BT-549 cells assessed as cell growth in the presence of AZ5104 at 1 uM by CellTiter-Glo luminescent cell viability assay; format: functional, cell-based
Method in brief: (§2)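 BLBC cells seeded at 3000/well, adhered overnight, then exposed to JQ1 (1 μM) with or without an EGFR inhibitor (1 μM) for 48 h; control and RPS6KA2-shRNA clones tested. Viability by CellTiter-Glo luminescence, background-subtracted and normalized to DMSO-treated control; triplicates, mean ± SD, one-way ANOVA against JQ1 alone.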

BT-549 [7] = assay: Effect on induction of RPS6KA2 transcription in human BT-549 cells assessed as JunD protein expression at 1 uM for 24 hrs by Western blot analysis; format: functional, cell-based
BT-549 [8] = assay: Antiproliferative activity in human FOXD3-knockdown BT-549 cells co-silenced with shRNA of RPS6KA2 assessed as cell growth at 1 uM by CCK-8 assay; format: functional, cell-based
MDA-MB-231 [9] = assay: Effect on human MDA-MB-231 cells assessed as RSK3 protein expression at 1 uM for 24 hrs by Western blot analysis; format: functional, cell-based
Method in brief: (§3)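 Western blot for RSK3 in MDA-MB-231 and BT549 cells treated with DMSO or 1 μM for 0, 12 and 24 h. Antibody used at 1:1000.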

MDA-MB-231 [10] = assay: Induction of apoptosis in human MDA-MB-231 cells assessed as caspase-3 cleavage in the presence of osimertinib at 1 uM by Western blotting analysis; format: functional, cell-based
BT-474 = assay: Antiproliferative activity in human FOXD3-overexpressing BT-474 cells assessed as cell growth at 1 uM by CCK-8 assay; format: functional, cell-based
BT-549 [11] = assay: Effect on human RPS6KA2-knockdown BT-549 cells assessed as inhibition tumor sphere formation at 1 uM by Tumor sphere assay; format: functional, cell-based
BT-549 [12] = assay: Effect on human RPS6KA2 knockdown BT-549 cells assessed as RSK3 protein expression at 1 uM for 24 hrs by Western blot analysis; format: functional, cell-based
MDA-MB-231 [13] = assay: Effect on human RPS6KA2 knockdown MDA-MB-231 cells assessed as RSK3 protein expression at 1 uM for 24 hrs by Western blot analysis; format: functional, cell-based
MDA-MB-231 [14] = assay: Effect on human BRD4-knockdown MDA-MB-231 cells assessed as miR-548d-3p expression at 1 uM by real-time PCR analysis; format: functional, cell-based
MDA-MB-231 [15] = assay: Antiproliferative activity in human MDA-MB-231 cells assessed as cell growth in the presence of osimertinib at 1 uM by CellTiter-Glo luminescent cell viability assay; format: functional, cell-based; method in brief: as §2
MDA-MB-231 [16] = assay: Antiproliferative activity in human MDA-MB-231 cells assessed as inhibition of cell growth at 1 uM by CCK-8 assay; format: functional, cell-based
MDA-MB-231 [17] = assay: Effect on human JUND-knockdown MDA-MB-231 cells assessed as reduction of RSK3 protein expression at 1 uM by Western blot analysis; format: functional, cell-based
Method in brief: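 RSK3 and JunD were probed by western blot in JUND-knockdown or JUND-overexpressing stable clones and their controls, all selected with puromycin 1.0 μg/ml. Antibodies used at 1:1000.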

MDA-MB-231 [18] = assay: Antiproliferative activity in human FOXD3-knockdown MDA-MB-231 cells co-silenced with shRNA of RPS6KA2 assessed as cell growth at 1 uM by CCK-8 assay; format: functional, cell-based
MDA-MB-231 [19] = assay: Antiproliferative activity in human FOXD3-knockdown MDA-MB-231 cells assessed as cell growth at 1 uM by CCK-8 assay; format: functional, cell-based
MDA-MB-231 [20] = assay: Effect on induction of RPS6KA2 transcription in human MDA-MB-231 cells assessed as JunD protein expression at 1 uM for 24 hrs by Western blot analysis; format: functional, cell-based
MDA-MB-231 [21] = assay: Effect on human RPS6KA2 transfected MDA-MB-231 cells by measuring luciferase activity at 20 uM by Luciferase reporter assay; format: functional, cell-based
BT-549 [22] = assay: Effect on human BT-549 cells assessed as RSK3 […] expression at 1 uM for 24 hrs by Western blot analysis; format: functional, cell-based
MDA-MB-231 [23] = assay: Inhibition of FOXD3/-BRD4 protein-protein interaction in human MDA-MB-231 cells at 1 uM by Co-immunoprecipitation analysis; format: cell-based
Method in brief: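 Endogenous FOXD3 or BRD4 pulled down from MDA-MB-231 lysates with specific antibodies; partner detected by western blot.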

MDA-MB-231 [24] = assay: Antiproliferative activity in human RPS6KA2 expressed in JUND knock-down MDA-MB-231 cells assessed as inhibition of cell growth at 1 uM by CCK-8 assay; format: functional, cell-based
BT-549 [25] = assay: Effect on human BT-549 cells assessed as RSK3 protein expression at 1 uM for 24 hrs by Western blot analysis; format: functional, cell-based; method in brief: as §3
MDA-MB-231 [26] = assay: Effect on JUND dependent RPS6KA2 transcription in human JUND-knockdown MDA-MB-231 cells assessed reduction in transcription level at 1 uM by ChIP-RT-PCR analysis; format: functional, cell-based
Method in brief: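 ChIP-qPCR used ~1 × 10^6 cross-linked JUND-knockdown or control cells treated with DMSO or 1 μM for 6 h. Immunoprecipitated DNA was quantified by real-time PCR with primers specific to the RPS6KA2 enhancer. Non-specific primers downstream of the gene 3′ end served as control.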

BT-549 [27] = assay: Antiproliferative activity in human JUND-knockdown BT-549 cells assessed as stronger tumor sphere formation at 1 uM by tumor sphere assay; format: functional, cell-based
MDA-MB-231 [28] = assay: Effect on human MDA-MB-231 cells assessed as RSK3 […] expression at 1 uM for 24 hrs by Western blot analysis; format: functional, cell-based

Cc1sc2c(c1C)C(c1ccc(Cl)cc1)=N[C@@H](CC(=O)OC(C)(C)C)c1nnc(C)n1-2
active: Activity (BT-549 [1]) | Activity (MDA-MB-231 [2]) | Activity (BT-549 [3]) | Activity (BT-549 [4]) | Activity (MDA-MB-231 [5]) | Activity (BT-549 [6]) | Activity (BT-549 [7]) | Activity (BT-549 [8]) | Activity (MDA-MB-231 [9]) | Activity (MDA-MB-231 [10]) | Activity (BT-474) | Activity (BT-549 [11]) | Activity (BT-549 [12]) | Activity (MDA-MB-231 [13]) | Activity (MDA-MB-231 [14]) | Activity (MDA-MB-231 [15]) | Activity (MDA-MB-231 [16]) | Activity (MDA-MB-231 [17]) | Activity (MDA-MB-231 [18]) | Activity (MDA-MB-231 [19]) | Activity (MDA-MB-231 [20]) | Activity (MDA-MB-231 [21]) | Activity (BT-549 [22]) | inhibition (MDA-MB-231 [23]) | Activity (MDA-MB-231 [24]) | Activity (BT-549 [25]) | Activity (MDA-MB-231 [26]) | Activity (BT-549 [27]) | Activity (MDA-MB-231 [28])
